Reference: ChEMBL document CHEMBL1140881, “Discovery of 13-oxa prostaglandin analogs as antiglaucoma agents: synthesis and biological activity” (Bioorg Med Chem, 2009)
Active and inactive are the calls of the source. No cut-off for these calls is given here.

Experiments:
Oryctolagus cuniculus [1] = species on record: Oryctolagus cuniculus; test: Effect on ocular irritation in New Zealand albino rabbit assessed as incidence of ocular discharge at 0.03 ug after 1 to 5 hrs; format: functional, Eye
Summary of the method: (§1)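 Topical single 30 µL drop into both eyes of each of five rabbits, doses 0.03–100 µg. Vehicle was trimethamine/boric acid buffer with 4.6% mannitol, HCO-40, 0.01% EDTA and 0.01% benzalkonium chloride, pH 7.4. Eyes were scored at 1, 2, 3 and 5 h. The percent of eyes scoring +2 or greater, pooled across all time points, is reported as study % incidence. Qualitative, with no statistics.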

Oryctolagus cuniculus [2] = species on record: Oryctolagus cuniculus; test: Effect on ocular irritation in New Zealand albino rabbit assessed as incidence of conjunctival swelling at 1 ug after 1 to 5 hrs; format: functional, Conjunctiva; summary of the method: as §1
Oryctolagus cuniculus [3] = species on record: Oryctolagus cuniculus; test: Effect on ocular irritation in New Zealand albino rabbit assessed as incidence of ocular discharge at 0.1 ug after 1 to 5 hrs; format: functional, Eye; summary of the method: as §1
Oryctolagus cuniculus [4] = species on record: Oryctolagus cuniculus; test: Effect on ocular irritation in New Zealand albino rabbit assessed as incidence of conjunctival hyperemia at 10 ug after 1 to 5 hrs; format: functional, Conjunctiva; summary of the method: as §1
Macaca fascicularis [5] = species on record: Macaca fascicularis; test: Toxicity in monkey assessed as drug tolerance; conditions: cynomolgus monkey, in vivo
Oryctolagus cuniculus [6] = species on record: Oryctolagus cuniculus; test: Effect on ocular irritation in New Zealand albino rabbit assessed as incidence of ocular discharge at 10 ug after 1 to 5 hrs; format: functional, Eye; summary of the method: as §1
Macaca fascicularis [7] = species on record: Macaca fascicularis; test: Induction of miosis in monkey; conditions: cynomolgus monkey, in vivo
Oryctolagus cuniculus [8] = species on record: Oryctolagus cuniculus; test: Effect on ocular irritation in New Zealand albino rabbit assessed as incidence of conjunctival hyperemia at 30 ug after 1 to 5 hrs; format: functional, Conjunctiva; summary of the method: as §1
Felis catus [9] = species on record: Felis catus; test: Toxicity in normotensive cat assessed as discomfort; format: organism-based; conditions: in vivo
Oryctolagus cuniculus [10] = species on record: Oryctolagus cuniculus; test: Effect on ocular irritation in New Zealand albino rabbit assessed as incidence of ocular discharge at 0.3 ug after 1 to 5 hrs; format: functional, Eye; summary of the method: as §1
Oryctolagus cuniculus [11] = species on record: Oryctolagus cuniculus; test: Effect on ocular irritation in New Zealand albino rabbit assessed as incidence of conjunctival swelling at 10 ug after 1 to 5 hrs; format: functional, Conjunctiva; summary of the method: as §1
Macaca fascicularis [12] = species on record: Macaca fascicularis; test: Inhibition of intraocular pressure in hypertensive monkey at 3 ug, bid after 5th dose; design: scale not given: the % may be the effect or the level left
Oryctolagus cuniculus [13] = species on record: Oryctolagus cuniculus; test: Effect on ocular irritation in New Zealand albino rabbit assessed as incidence of ocular discharge at 1 ug after 1 to 5 hrs; format: functional, organism-based, Eye; summary of the method: as §1
Felis catus [14] = species on record: Felis catus; test: Acute […] response in normotensive cat assessed as AUC (1 to 5 hrs) at 1 ug; format: functional
Summary of the method: (§2)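 Conscious cats held in cat bags under uniform room lighting. Horizontal pupil diameter read with a hand-held micrometer, then again at 0.5, 1, 1.5, 2, 2.5, 3, 4 and 5 h after topical dosing. The AUC of pupil diameter change versus time over 1–5 h was computed from group averages. Ranking is qualitative, with no statistics.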

Oryctolagus cuniculus [15] = species on record: Oryctolagus cuniculus; test: Effect on ocular irritation in New Zealand albino rabbit assessed as incidence of conjunctival hyperemia at 0.03 ug after 1 to 5 hrs; format: functional, Conjunctiva; summary of the method: as §1
Oryctolagus cuniculus [16] = species on record: Oryctolagus cuniculus; test: Effect on ocular irritation in New Zealand albino rabbit assessed as incidence of conjunctival swelling at 0.1 ug after 1 to 5 hrs; format: functional, Conjunctiva; summary of the method: as §1
Felis catus [17] = species on record: Felis catus; test: Acute […] response in normotensive cat assessed as AUC (1 to 5 hrs) at 0.3 ug; format: functional; summary of the method: as §2
Macaca fascicularis [18] = species on record: Macaca fascicularis; test: Inhibition of intraocular pressure in hypertensive monkey at 3 ug, bid after 4th dose measured after 16 hrs; design: scale not given: the % may be the effect or the level left
Macaca fascicularis [19] = species on record: Macaca fascicularis; test: Inhibition of intraocular pressure in hypertensive monkey at 3 ug after first instillation; design: scale not given: the % may be the effect or the level left
Oryctolagus cuniculus [20] = species on record: Oryctolagus cuniculus; test: Effect on ocular irritation in New Zealand albino rabbit assessed as incidence of conjunctival hyperemia at 0.1 ug after 1 to 5 hrs; format: functional, Conjunctiva; summary of the method: as §1
Oryctolagus cuniculus [21] = species on record: Oryctolagus cuniculus; test: Effect on ocular irritation in New Zealand albino rabbit assessed as incidence of conjunctival swelling at 0.3 ug after 1 to 5 hrs; format: functional, Conjunctiva; summary of the method: as §1
Oryctolagus cuniculus [22] = species on record: Oryctolagus cuniculus; test: Effect on ocular irritation in New Zealand albino rabbit assessed as incidence of conjunctival hyperemia at 0.3 ug after 1 to 5 hrs; format: functional, Conjunctiva; summary of the method: as §1
Felis catus [23] = species on record: Felis catus; test: Acute […] response in normotensive cat assessed as AUC (1 to 5 hrs) at 0.1 ug; format: functional; summary of the method: as §2
Oryctolagus cuniculus [24] = species on record: Oryctolagus cuniculus; test: Effect on ocular irritation in New Zealand albino rabbit assessed as incidence of conjunctival hyperemia at 1 ug after 1 to 5 hrs; format: functional, Conjunctiva; summary of the method: as §1
Oryctolagus cuniculus [25] = species on record: Oryctolagus cuniculus; test: Effect on ocular irritation in New Zealand albino rabbit assessed as incidence of conjunctival hyperemia at 3 ug after 1 to 5 hrs; format: functional, Conjunctiva; summary of the method: as §1
Oryctolagus cuniculus [26] = species on record: Oryctolagus cuniculus; test: Effect on ocular irritation in New Zealand albino rabbit assessed as incidence of ocular discharge at 30 ug after 1 to 5 hrs; format: functional, Eye; summary of the method: as §1
Oryctolagus cuniculus [27] = species on record: Oryctolagus cuniculus; test: Effect on ocular irritation in New Zealand albino rabbit assessed as incidence of conjunctival swelling at 0.03 ug after 1 to 5 hrs; format: functional, Conjunctiva; summary of the method: as §1
Oryctolagus cuniculus [28] = species on record: Oryctolagus cuniculus; test: Effect on ocular irritation in New Zealand albino rabbit assessed as incidence of ocular discharge at 3 ug after 1 to 5 hrs; format: functional, Eye; summary of the method: as §1
Felis catus [29] = species on record: Felis catus; test: Toxicity in normotensive cat assessed as ocular irritation; format: organism-based, Eye; conditions: in vivo
Oryctolagus cuniculus [30] = species on record: Oryctolagus cuniculus; test: Effect on ocular irritation in New Zealand albino rabbit assessed as incidence of conjunctival swelling at 30 ug after 1 to 5 hrs; format: functional, Conjunctiva; summary of the method: as §1
Macaca fascicularis [31] = species on record: Macaca fascicularis; test: Inhibition of intraocular pressure in hypertensive monkey at 1 ug, bid; conditions: Eye
Oryctolagus cuniculus [32] = species on record: Oryctolagus cuniculus; test: Effect on ocular irritation in New Zealand albino rabbit assessed as incidence of conjunctival swelling at 3 ug after 1 to 5 hrs; format: functional, Conjunctiva; summary of the method: as §1
Oryctolagus cuniculus [33] = species on record: Oryctolagus cuniculus; test: Effect on ocular irritation in New Zealand albino rabbit assessed as incidence of ocular discharge 1.8 ug after 1 to 5 hrs; format: functional, Eye; summary of the method: as §1
Oryctolagus cuniculus [34] = species on record: Oryctolagus cuniculus; test: Effect on ocular irritation in New Zealand albino rabbit assessed as incidence of conjunctival swelling 1.8 ug after 1 to 5 hrs; format: functional, Conjunctiva; summary of the method: as §1
[35] = target: Prostaglandin F2-alpha receptor (Mus musculus, UniProt P43117); test: Agonist activity at FP receptor in Swiss mouse 3T3 cells assessed as [3H]-IP accumulation by scintillation counting; format: functional, cell-based
Sequence of Prostaglandin F2-alpha receptor (Mus musculus, UniProt P43117) (P43117 whole entry): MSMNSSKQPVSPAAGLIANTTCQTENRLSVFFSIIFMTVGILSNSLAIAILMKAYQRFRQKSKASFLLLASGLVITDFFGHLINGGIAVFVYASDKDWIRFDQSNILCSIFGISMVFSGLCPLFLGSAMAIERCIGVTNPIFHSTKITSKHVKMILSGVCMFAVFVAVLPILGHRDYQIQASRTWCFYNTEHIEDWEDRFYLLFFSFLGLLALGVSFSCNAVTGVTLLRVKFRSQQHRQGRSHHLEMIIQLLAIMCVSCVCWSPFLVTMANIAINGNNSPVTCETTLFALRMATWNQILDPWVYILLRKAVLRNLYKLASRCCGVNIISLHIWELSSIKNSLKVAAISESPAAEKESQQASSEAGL
Summary of the method: (§3)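 Swiss 3T3 mouse fibroblasts carry an endogenous FP receptor. They were rinsed in DMEM/F-12 with 10 mM LiCl, then exposed to agonist or vehicle in that medium for 60 min at 37 °C. The reaction was stopped with ice-cold 0.1 M formic acid. Total [3H]-IPs were eluted with ammonium formate in formic acid and counted by scintillation. EC50 and Emax came from nonlinear fits of concentration-response curves pooled from several experiments.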

Oryctolagus cuniculus [36] = species on record: Oryctolagus cuniculus; test: Effect on ocular irritation in New Zealand albino rabbit assessed as incidence of conjunctival hyperemia at 1.8 ug after 1 to 5 hrs; format: functional, Conjunctiva; summary of the method: as §1
[37] = target: Prostaglandin F2-alpha receptor (Mus musculus) (UniProt P43117); test: Agonist activity at FP receptor in Swiss mouse 3T3 cells assessed as [3H]-IP accumulation by scintillation counting relative to control; format: functional, cell-based; summary of the method: as §3
Sequence of Prostaglandin F2-alpha receptor (Mus musculus) (P43117 whole entry): as above

[38] = target: Prostaglandin F2-alpha receptor (Bos taurus, UniProt P37289); test: Displacement of [3H]PGF2 alpha from FP receptor in bovine corpus luteum membrane; format: cell membranes
Sequence of Prostaglandin F2-alpha receptor (Bos taurus, UniProt P37289) (P37289 whole entry): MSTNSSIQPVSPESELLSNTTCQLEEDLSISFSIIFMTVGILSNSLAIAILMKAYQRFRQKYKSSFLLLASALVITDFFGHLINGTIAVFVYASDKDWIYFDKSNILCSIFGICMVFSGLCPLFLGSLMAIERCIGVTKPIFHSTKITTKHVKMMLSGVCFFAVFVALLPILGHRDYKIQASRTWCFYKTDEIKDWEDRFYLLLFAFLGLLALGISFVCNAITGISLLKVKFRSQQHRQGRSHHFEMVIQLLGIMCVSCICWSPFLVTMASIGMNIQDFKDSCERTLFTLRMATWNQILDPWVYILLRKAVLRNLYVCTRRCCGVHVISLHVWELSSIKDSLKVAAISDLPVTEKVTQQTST
Summary of the method: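 Nonspecific binding was set with 10 µM unlabeled PGF2α or cloprostenol. Bound and free ligand were separated by vacuum filtration on PEI-soaked GF/B filters and counted. Ki came from nonlinear fitting across several experiments.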

## CC(C)OC(=O)CCC/C=C\C[C@@H]1[C@@H](OC[C@@H](O)CCc2cccc(C(F)(F)F)c2)[C@H](O)C[C@@H]1O
Oryctolagus cuniculus [1]
  Activity: 5%
Oryctolagus cuniculus [2]
  Activity: 30%
Oryctolagus cuniculus [3]
  Activity: 3%
Oryctolagus cuniculus [4]
  Activity: 23%
Macaca fascicularis [5]
  Activity: Not Active
Oryctolagus cuniculus [6]
  Activity: 15%
Macaca fascicularis [7]
  Activity: Not Active
Oryctolagus cuniculus [8]
  Activity: 73%
Felis catus [9]
  Activity: Non-toxic
Oryctolagus cuniculus [10]
  Activity: 3%
Oryctolagus cuniculus [11]
  Activity: 35%
Macaca fascicularis [12]
  Activity: 30%
Oryctolagus cuniculus [13]
  Activity: 5%
Felis catus [14]
  Activity: 10.2
Oryctolagus cuniculus [15]
  Activity: 13%
Oryctolagus cuniculus [16]
  Activity: 38%
Felis catus [17]
  Activity: 6.57
Macaca fascicularis [18]
  Activity: 21%
Macaca fascicularis [19]
  Activity: 22%
Oryctolagus cuniculus [20]
  Activity: 13%
Oryctolagus cuniculus [21]
  Activity: 25%
Oryctolagus cuniculus [22]
  Activity: 8%
Felis catus [23]
  Activity: 3.12
Oryctolagus cuniculus [24]
  Activity: 13%
Oryctolagus cuniculus [25]
  Activity: 25%
Oryctolagus cuniculus [26]
  Activity: 0%
Oryctolagus cuniculus [27]
  Activity: 23%
Oryctolagus cuniculus [28]
  Activity: 0%
Felis catus [29]
  Activity: Non-toxic
Oryctolagus cuniculus [30]
  Activity: 45%
Macaca fascicularis [31]
  Activity: inactive
Oryctolagus cuniculus [32]
  Activity: 8%

## O=C(O)CCC/C=C\C[C@@H]1[C@@H](CC[C@@H](O)CCc2ccccc2)[C@H](O)C[C@@H]1O [LATANOPROST ACID]
Oryctolagus cuniculus [33]
  Activity: 20%
Oryctolagus cuniculus [34]
  Activity: 40%
[35]
  EC50: 31.7 nM
Oryctolagus cuniculus [36]
  Activity: 45%
[37]
  Activity: 85%
[38]
  Ki: 98 nM

## O=C(O)CCC/C=C\C[C@@H]1[C@@H](OC[C@@H](O)COc2cccc(Cl)c2)[C@H](O)C[C@@H]1O
[35]
  EC50: 52.4 nM
[37]
  Activity: 62%
[38]
  Ki: 680 nM

## O=C(O)CCC/C=C\C[C@@H]1[C@@H](OC[C@H](O)CCc2cccc(C(F)(F)F)c2)[C@H](O)C[C@@H]1O
[35]
  EC50: 5.7 nM
[37]
  Activity: 82%
[38]
  Ki: 130 nM

## CCCCC[C@H](O)/C=C/[C@@H]1[C@@H](C/C=C\CCCC(=O)O)[C@@H](O)C[C@H]1O [DINOPROST]
Oryctolagus cuniculus [2]
  Activity: 40%
Oryctolagus cuniculus [24]
  Activity: 100%

## O=C(O)CCC/C=C\C[C@@H]1[C@@H](OC[C@@H](O)CCc2cccc(C(F)(F)F)c2)[C@H](O)C[C@@H]1O
[35]
  EC50: 1.9 nM
[37]
  Activity: 78%
[38]
  Ki: 72 nM

## O=C(O)CCC/C=C\C[C@@H]1[C@@H](OC[C@H](O)COc2cccc(Cl)c2)[C@H](O)C[C@@H]1O
[35]
  EC50: 62.2 nM
[37]
  Activity: 86%
[38]
  Ki: 140 nM

## O=C(O)CCC/C=C\C[C@@H]1[C@@H](OC[C@@H](O)COc2ccccc2)[C@H](O)C[C@@H]1O
[35]
  EC50: 294 nM
[37]
  Activity: 67%
[38]
  Ki: 120 nM

## O=C(O)CCC/C=C\C[C@@H]1[C@@H](OC[C@H](O)COc2ccccc2)[C@H](O)C[C@@H]1O
[35]
  EC50: 68.6 nM
[37]
  Activity: 67%
[38]
  Ki: 87 nM
